CYP2C9 act – increases human cytochrome P450 2C9 activity; P11712; activation factor at 5 µM; AID 1024; 96,000 tested, 1.4% active; recombinant CYP2C9, luciferin-H conversion, luminescence; hits give high values; factor 1 = untreated enzyme, 0 = blocked;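 active = activation factor of 2 or more for CYP2C9 at a 5 µM dose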;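 also: 0 = sulfaphenazole-blocked wells and 1 = vehicle-only wells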
CYP2C9 inh – human CYP2C9 inhibition | inhibition, % at 5 µM | 96,000 tested, 20% active | CYP2C9 Supersomes, luciferin-H conversion, luminescence | P11712;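 active = blocking of liver enzyme CYP2C9 beyond about 50% at 5 µM, limit read from the data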
Ecoli tolC – blocks growth of E. coli BW25113 tolC mutant | growth inhibition, % at 10 µM (by protocol) | OD615 | 65,000 tested, 2.2% active;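 active = growth inhibition at or above a cutoff equal to the mean over every tested compound plus 3 SD, cut at about 60% in these data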;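 also: growth measured after 20 h incubation at 37 °C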
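Material: E. coli BW25113 ΔtolC::kan, tolC deletion mutant strain. Measure: percent growth inhibition. Schedule: 37 °C, 20 h exposure. Doses: single-point testing at 10 µM. Signal: A615 absorbance measurement. Buffer or medium: kanamycin-containing LB broth (50 µg/mL).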
CYP2C19 inh – human CYP2C19 inhibition; 96,000 tested, 21% active; P33261; inhibition, % at 5 µM; AID 778; CYP2C19 Supersomes, luciferin-H EGE luminescence, 30 min;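 active = CYP2C19 inhibition above a set limit at 5 µM in the primary screen, cut at about 50% in these data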;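 also: plate controls were negative control wells for no effect and 2.5 mM tranylcypromine positive control for full effect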
Target sequence (P33261 whole entry, looked up): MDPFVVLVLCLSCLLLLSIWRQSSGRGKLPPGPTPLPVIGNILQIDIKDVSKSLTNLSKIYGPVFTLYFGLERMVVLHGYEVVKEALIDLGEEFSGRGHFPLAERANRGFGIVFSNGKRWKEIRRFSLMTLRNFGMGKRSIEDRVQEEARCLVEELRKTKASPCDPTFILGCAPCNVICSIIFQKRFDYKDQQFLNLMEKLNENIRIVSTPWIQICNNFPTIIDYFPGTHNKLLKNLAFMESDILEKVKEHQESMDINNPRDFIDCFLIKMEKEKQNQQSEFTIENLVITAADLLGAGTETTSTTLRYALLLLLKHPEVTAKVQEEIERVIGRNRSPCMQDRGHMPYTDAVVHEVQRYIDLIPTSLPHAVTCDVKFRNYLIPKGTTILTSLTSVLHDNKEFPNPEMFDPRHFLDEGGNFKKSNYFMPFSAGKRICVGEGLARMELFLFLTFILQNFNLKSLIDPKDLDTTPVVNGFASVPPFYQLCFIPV
E coli WT exp – growth inhibitors of E. coli BW25113 wild type; OD600 absorbance; growth inhibition, % at 100 µM; 98,000 tested, 0.15% active; AID 710;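 active = growth inhibition above about 50% at one test dose, limit read from the data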;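 also: growth measured after 20 h incubation at 37 °C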
CYP2C19 activ – cytochrome P450 2C19 (human) activation | P33261 | recombinant CYP2C19, luciferin-H EGE luminescence; hits give high values; 0 = fully inhibited enzyme, 1 = untreated enzyme | activation factor at 5 µM | 96,000 tested, under 10 active | AID 1025;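 active = activation factor of at least 2 at 5 µM in the primary screen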;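 also: 0 = wells with 2.5 mM tranylcypromine and 1 = vehicle-only wells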
Numbers without * were called inactive; · = no result given. Shown are actives, neighbours in structure and some others; about 29% of the full set was active somewhere.

SMILES	CYP2C9 act	CYP2C9 inh	Ecoli tolC	CYP2C19 inh	E coli WT exp	CYP2C19 activ
COc1ccc(N2CCN(CCCNC(=O)CN3CCN(Cc4ccccc4C)C3=O)CC2)cc1	0.6	35.9	1.4	6.8	1.0	0.9
CC(C)N=C(Nc1ccc(Cl)cc1)c1cccnc1	1	2.5	·	33.9	-1.0	0.7
CCC(=O)Nc1ccccc1C(=O)OCC(=O)Nc1ccc(S(N)(=O)=O)cc1	0.7	32.7	-2.0	-4.9	2.0	1
CCOc1cccc2cc(C(=O)N3CCc4ccccc4C3)c(=O)oc12	2.5*	-145.8	3.6	68.5*	-2.0	0.3
O=C(NNC(=S)NC(=O)C12CC3CC(CC(C3)C1)C2)c1ccncc1	0.1	93.9*	·	66.8*	5.0	0.3
N/C(=N\OC(=O)c1ccc(Cl)cc1)c1cccnc1	0.9	12.1	·	42.8	9.0	0.6
COn1cnnc1-c1ccccc1	0.9	5.3	-20.2	25.1	-3.0	0.7
Cn1c(SCC(=O)N(C2CCCCC2)C2CCCCC2)nnc1-c1cccs1	0.9	8.3	16.1	46.6	4.0	0.5
Cc1ccccc1NC(=O)NCCCN1CCN(c2ccccc2)CC1	0.6	38.8	·	8.5	7.0	0.9
CCCC(c1nnnn1Cc1cccs1)N1CCN(c2ccc(OC)cc2)CC1 (stereo not given)	0.6	35.3	36.9	41.6	-16.0	0.6
CC(=O)Nc1ccc(S(=O)(=O)N2CCN(CC(=O)NC3CCCC3)CC2)cc1	1.1	-8.8	-2.4	-21.1	3.0	1.2
COc1cc2c(cc1NC(=O)Nc1cccc(C)c1)oc1ccccc12	1	-3.2	·	-2.9	-7.0	1
O=C(COC(=O)c1c2c(nc3ccccc13)CCCC2)c1cccs1	1	-3.2	·	12.3	-7.0	0.9
CCC/S(CC1CC1(Cl)Cl)=N\S(=O)(=O)c1ccc(C)cc1 (stereo not given)	1	-3.4	·	5.3	3.0	0.9
O=C(CCCn1c(=O)c2sccc2n(Cc2cc(=O)n3ccccc3n2)c1=O)NCc1ccco1	0.3	66.4*	-3.7	15.9	1.0	0.8
CCOC(=O)Cn1c(=O)oc2cc(S(=O)(=O)NCCc3ccc(C)cc3)ccc21	0.3	70.2*	30.0	50.0*	-10.0	0.5
CC(C)CCNC(=O)CN(CCCN1CCOCC1)C(=O)Cn1nnc(-c2ccc(F)cc2)n1	0.5	52.2*	3.4	39.2	-1.0	0.6
CCC(=O)Nc1nc(C)cc(SCC(=O)OC)n1	0.6	43.0	-19.5	18.8	-12.0	0.8
Cc1cccc(-c2c3c(=O)n(C)c(=O)n(C)c3cn2-c2ccccc2O)c1	0.3	71.3*	41.8	8.5	-6.0	0.9
O=[N+]([O-])c1ccc(-c2cnc(SCc3ccccc3Cl)[nH]2)cc1	0.5	52.1*	·	8.3	2.0	0.9
CC1(C)SC(=S)N(/N=C/c2ccc(O)cc2)C1N(O)C(=O)Nc1ccc([N+](=O)[O-])cc1 (stereo not given)	0.3	66.1*	·	26.6	8.0	0.7
Cc1ccc2nc(/C(C#N)=C/c3cn[nH]c3-c3ccc(F)cc3)[nH]c2c1	0.6	42.0	·	36.9	-9.0	0.6
COc1ccc(S(=O)(=O)N(CC(=O)O)c2ccccc2)cc1	0.9	7.7	-7.7	-10.4	-3.0	1.1
COc1ccc(C)cc1NC(=O)C1CCCN(S(=O)(=O)c2c(C)noc2/C=C/N(C)C)C1 (stereo not given)	·	·	-14.4	·	·	·
C=CCOc1ccc(C2c3c(oc4ccccc4c3=O)C(=O)N2CCCN2CCOCC2)cc1 (stereo not given)	0.5	54.7*	-1.0	35.9	-2.0	0.6
SMILES	CYP2C9 act	CYP2C9 inh	Ecoli tolC	CYP2C19 inh	E coli WT exp	CYP2C19 activ
CCN(CC)C(=O)C(=O)N/N=C/c1cccc(Br)c1	0.9	5.8	·	2.4	-1.0	1
Cc1nn(C)c(C)c1/C=N/O	1.2	-21.3	·	-13.6	4.0	1.1
C=CCn1c(N)c(C(=O)NCCC2=CCCCC2)sc1=S	0.8	21.8	12.5	4.9	-6.0	1
Cc1cnc(C(=O)Nc2cccc3ncccc23)cn1	1	2.4	-3.6	10.3	·	0.9
COC(=O)C(C(=O)OC)C(C[N+](=O)[O-])c1ccc(OC)cc1 (stereo not given)	1.1	-6.1	·	45.4	-5.0	0.5
CC(=O)Nc1cc(OC(=O)c2ccco2)cc(OC(=O)c2ccco2)c1	0.3	66.1*	-12.9	26.5	-4.0	0.7
COc1ccc(-c2noc(CCC(=O)Nc3ccc4c(c3)OCCO4)n2)cc1	0.2	76.2*	15.6	65.6*	-5.0	0.3
Cc1ncsc1C(=O)Nc1nc2c(s1)CCCC2	0.8	19.4	-18.1	65.9*	-6.0	0.3
COc1ccc(CC(=O)Nc2nc3ccc(F)cc3s2)cc1S(=O)(=O)N1CCOCC1	0.3	74.9*	·	75.4*	0.0	0.2
CC(=O)N1CCc2ccc(C(=O)CN3CCN(c4cccc(C)c4C)CC3)cc21	1	0.4	8.3	-3.8	11.0	1
COCCNC(=O)CCCCCn1c(=S)[nH]c2ccccc2c1=O	1.1	-14.5	·	1.0	10.0	1
COc1cc(C)c(Cl)cc1S(=O)(=O)NCc1ccco1	2*	-100.2	9.1	97.6*	0.0	0
CCOC(=O)c1sc(NC(=O)CSc2ncn[nH]2)c(C#N)c1C	0.2	81.8*	27.7	79.3*	0.0	0.2
COc1cccc(-c2nnn(CC(=O)Nc3ccc(C)cc3C)n2)c1OC	0.8	18.7	-12.5	11.2	-6.0	0.9
Cc1cc(C(=O)CSc2nnnn2-c2ccc(Cl)cc2)c(C)n1CC1CCCO1 (stereo not given)	0.9	12.1	-8.6	64.4*	-2.0	0.4
CC(C)SCCCOc1ccc(C(C)(C)C)cc1	1	2.9	·	-4.0	2.0	1
Cc1ccc(C)c(OCC(O)CN2CCCCC2C)c1 (stereo not given)	1.1	-9.8	-12.3	52.7*	1.0	0.5
O=C(Cn1c(C(=O)N2CCN(C3CCCCC3)CC2)cc2sccc21)c1ccccc1	0.3	73.0*	19.6	87.3*	1.0	0.1
CCN1C(=O)C(C(=O)Nc2ccc(OC)cc2)C2CC1(C)Oc1ccccc12 (stereo not given)	0.5	53.5*	-1.3	16.1	-2.0	0.8
Cc1ccnc(-n2c(CCN3C(=O)c4ccccc4C3=O)nc3ccccc3c2=O)c1	0.3	69.0*	12.1	59.9*	0.0	0.4
COc1cc(OC)cc(C(=O)NC2CC3CCC(C2)N3Cc2ccco2)c1 (stereo not given)	1	1.2	-16.9	0.3	7.0	1
Cc1nn(CCc2n[nH]c(=S)n2-c2cccc(Cl)c2)c(C)c1[N+](=O)[O-]	0.8	22.3	·	56.6*	3.0	0.4
Cc1ccc(-c2nnn(CC(=O)N(Cc3ccccc3)C(C(=O)NC3CCCC3)c3ccncc3)n2)o1 (stereo not given)	0.4	55.4*	-14.8	45.2	-8.0	0.5
Cn1c(SCC(=O)NCc2ccc3c(c2)OCO3)nnc1-c1cccs1	0.4	64.7*	-14.0	0.1	1.0	1
CCOC(=O)c1cnc(-n2nc(C)cc2C)nc1NCc1ccc2c(c1)OCO2	0.4	61.7*	35.5	33.1	-3.0	0.7
CCOC(=O)CC(=O)CSc1nc2cc(C)ccc2cc1C	1	4.6	·	-11.7	7.0	1.1
O=C(CSc1ccc2nnc(-c3ccccn3)n2n1)Nc1ccc2c(c1)OCCO2	0.3	65.5*	-7.9	27.4	3.0	0.7

Screening data: PubChem BioAssay, several laboratories
